From ChEMBL document CHEMBL4680311, “Synthesis, characterization, in vitro SAR study, and preliminary in vivo toxicity evaluation of naphthylmethyl substituted bis-imidazolium salts” (Bioorg Med Chem, 2021)

Experiments:
HCC827 = experiment: Cytotoxicity against human HCC827 cells assessed as cell growth inhibition measured after 72 hrs by MTT assay; assay type: functional, cell-based; conditions: HCC827, 72 h
Method in brief: (§1)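 Cells kept in RPMI 1640 with 10% FBS at 37 °C, 5% CO₂, passaged every 2–3 days; grown to confluence, seeded at 5,000–7,000 cells/well depending on line, incubated 24 h. Compounds dissolved in 1% DMSO, diluted in medium to 1, 4, 16, 32 μM (6 replicates each), 72 h exposure. MTT 3–4 h, medium aspirated, DMSO added, 15 min, OD 540 nm; IC50 relative to untreated cells.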

NCI-H1975 = experiment: Cytotoxicity against human NCI-H1975 cells assessed as cell growth inhibition measured after 72 hrs by MTT assay; assay type: functional, cell-based; conditions: NCI-H1975, 72 h; method in brief: as §1
NCI-H460 [1] = experiment: Cytotoxicity against human NCI-H460 cells assessed as cell growth inhibition measured after 72 hrs by MTT assay; assay type: functional, cell-based; conditions: NCI-H460, 72 h; method in brief: as §1
NCI-H460 [2] = experiment: Antiproliferative activity against human NCI-H460 cells assessed as cell growth at 10 uM incubated for 48 hrs by sulforhodamine B assay relative to control; assay type: functional; conditions: read-out: Activity
Method in brief: (§2)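 NCI DTP NCI-60 one-dose screen on the NSCLC panel. Cells were seeded at densities set by doubling rate and incubated 24 h. They were then exposed to a single 10 μM dose for 48 h. Each value is a growth percentage relative to the initial cell population: positive means net growth, negative means net cell kill.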

HOP-92 [3] = experiment: Antiproliferative activity against human HOP-92 cells assessed as cell growth at 10 uM incubated for 48 hrs by sulforhodamine B assay relative to control; assay type: functional; conditions: read-out: Activity; method in brief: as §2
NCI-H23 [4] = experiment: Antiproliferative activity against human NCI-H23 cells assessed as cell growth at 10 uM incubated for 48 hrs by sulforhodamine B assay relative to control; assay type: functional; conditions: read-out: Activity; method in brief: as §2
HOP-62 [5] = experiment: Antiproliferative activity against human HOP-62 cells assessed as cell growth at 10 uM incubated for 48 hrs by sulforhodamine B assay relative to control; assay type: functional; conditions: read-out: Activity; method in brief: as §2
NCI-H522 [6] = experiment: Antiproliferative activity against human NCI-H522 cells assessed as cell growth at 10 uM incubated for 48 hrs by sulforhodamine B assay relative to control; assay type: functional; conditions: read-out: Activity; method in brief: as §2
A549 [7] = experiment: Cytotoxicity against human A549 cells assessed as cell growth inhibition measured after 72 hrs by MTT assay; assay type: functional, cell-based; conditions: A549, 72 h; method in brief: as §1
NCI-H226 [8] = experiment: Antiproliferative activity against human NCI-H226 cells assessed as cell growth at 10 uM incubated for 48 hrs by sulforhodamine B assay relative to control; assay type: functional; conditions: read-out: Activity; method in brief: as §2
EKVX [9] = experiment: Antiproliferative activity against human EKVX cells assessed as cell growth at 10 uM incubated for 48 hrs by sulforhodamine B assay relative to control; assay type: functional; conditions: read-out: Activity; method in brief: as §2
NCI-H322M [10] = experiment: Antiproliferative activity against human NCI-H322M cells assessed as cell growth at 10 uM incubated for 48 hrs by sulforhodamine B assay relative to control; assay type: functional; conditions: read-out: Activity; method in brief: as §2
A549 [11] = experiment: Antiproliferative activity against human A549/ATCC cells assessed as cell growth at 10 uM incubated for 48 hrs by sulforhodamine B assay relative to control; assay type: functional; conditions: read-out: Activity; method in brief: as §2
[12] = Toxicity in C57BL/6 mouse assessed as body weight loss at 20 mg/kg, ip administered on day 0, 7, 14 and 29 relative to control; assay type: organism-based; conditions: in vivo, 96 h, time 4 day
Method in brief: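 Male C57BL/6 mice, 8 weeks old, acclimated 5 days, 12 h light/dark, 3 per cage, n = 3. Mice got 100 μL of 4 mg/mL drug in 20% 2-HPβCD in sterile PBS, about 20 mg/kg assuming 20 g, IP on days 0, 7, 14 and 29 (1 h before sacrifice). Vehicle mice were dosed IP on days 0, 7, 14, 21, 25 and 29. Weight and behaviour were checked daily; sacrifice was on day 29.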

NCI-H522 [13] = experiment: Growth inhibition of human NCI-H522 cells incubated for 48 hrs by sulforhodamine B assay; assay type: functional; conditions: for CC50: read-out: LC50 (the source's name)
Method in brief: (§3)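 NCI DTP NCI-60 five-dose screen, same procedure as the one-dose assay: 24 h preincubation, then 48 h exposure. Five tenfold-spaced concentrations were used, from 100 μM to 10 nM or from 25 μM to 2.5 nM depending on compound. GI50, TGI and LC50 were read from growth-percentage curves relative to control cells.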

EKVX [14] = experiment: Growth inhibition of human EKVX cells incubated for 48 hrs by sulforhodamine B assay; assay type: functional; method in brief: as §3
NCI-H460 [15] = experiment: Growth inhibition of human NCI-H460 cells incubated for 48 hrs by sulforhodamine B assay; assay type: functional; method in brief: as §3
A549 [16] = experiment: Growth inhibition of human A549/ATCC cells incubated for 48 hrs by sulforhodamine B assay; assay type: functional; conditions: for CC50: read-out: LC50 (the source's name); method in brief: as §3
HOP-92 [17] = experiment: Growth inhibition of human HOP-92 cells incubated for 48 hrs by sulforhodamine B assay; assay type: functional; method in brief: as §3
NCI-H23 [18] = experiment: Growth inhibition of human NCI-H23 cells incubated for 48 hrs by sulforhodamine B assay; assay type: functional; method in brief: as §3
NCI-H322M [19] = experiment: Growth inhibition of human NCI-H322M cells incubated for 48 hrs by sulforhodamine B assay; assay type: functional; method in brief: as §3
[20] = Toxicity in C57BL/6 mouse assessed as body weight gain at 20 mg/kg, ip administered on day 0, 7, 14 and 29; assay type: organism-based; conditions: in vivo, 96 h, time 4 day
Method in brief: (§4)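 Male C57BL/6 mice, eight weeks old, acclimated 5 days, 3 per cage, 12 h light/dark, food and water ad libitum. IP injection of 100 μL of a 4 mg/mL solution in 20% 2-HPβCD sterile PBS (~20 mg/kg assuming 20 g mouse) on days 0, 7, 14, 29. Vehicle mice got 2-HPβCD on days 0, 7, 14, 21, 25, 29. Weighed and observed daily; sacrificed day 29.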

NCI-H226 [21] = experiment: Growth inhibition of human NCI-H226 cells incubated for 48 hrs by sulforhodamine B assay; assay type: functional; method in brief: as §3
[22] = Toxicity in C57BL/6 mouse assessed as body weight loss measured on day 6 at 20 mg/kg, ip administered on day 0, 7, 14 and 29; conditions: in vivo
[23] = Toxicity in C57BL/6 mouse assessed as body weight loss recovery measured after second and third injection at 20 mg/kg, ip administered on day 0, 7, 14 and 29 relative to control; assay type: organism-based; conditions: in vivo, 96 h, time 4 day; method in brief: as §4
HOP-62 [24] = experiment: Growth inhibition of human HOP-62 cells incubated for 48 hrs by sulforhodamine B assay; assay type: functional; method in brief: as §3

Structure (SMILES) | IC50 (HCC827) [µM] | IC50 (NCI-H1975) [µM] | IC50 (NCI-H460 [1]) [µM] | growth at 10 µM (NCI-H460 [2]) [%] | growth at 10 µM (HOP-92 [3]) [%] | growth at 10 µM (NCI-H23 [4]) [%] | growth at 10 µM (HOP-62 [5]) [%] | IC50 (A549 [7]) [µM] | growth at 10 µM (NCI-H226 [8]) [%] | growth at 10 µM (EKVX [9]) [%] | growth at 10 µM (NCI-H322M [10]) [%] | growth at 10 µM (A549 [11]) [%] | GI50 (NCI-H522 [13]) [µM] | CC50 (NCI-H522 [13]) [µM] | GI50 (EKVX [14]) [µM] | LC50 (EKVX [14]) [µM] | GI50 (NCI-H460 [15]) [µM] | LC50 (concentration giving 50% net cell kill) (NCI-H460 [15]) [µM] | TGI (NCI-H460 [15]) [µM] | CC50 (A549 [16]) [µM] | other results
c1ccc2cc(Cn3cc[n+](Cc4ccc5ccccc5c4)c3)ccc2c1 | 9 | 6 | 4 | – | – | – | – | – | – | – | – | – | – | – | – | – | – | – | – | – | –
c1ccc2cc(Cn3cc[n+](CCCCCCn4cc[n+](Cc5ccc6ccccc6c5)c4)c3)ccc2c1 | 12 | 6 | 2 | 24.6 | 59.9 | 30.5 | 55.8 | < 1 | 69.6 | 37.3 | 76.2 | 38.6 | – | – | – | – | – | – | – | – | growth at 10 µM (NCI-H522 [6]): 33.1%
[Br-].[Br-].c1ccc2cc(Cn3cc[n+](CCCCCCCCCCn4cc[n+](Cc5ccc6ccccc6c5)c4)c3)ccc2c1 | 7 | 2 | < 1 | 11 | -23.6 | 5.67 | -4.86 | < 1 | 39.5 | 13.7 | 34.5 | 18.6 | 0.436 | 5.95 | 0.442 | 58.4 | 0.376 | 45.9 | 10.1 | 50.3 | Activity [12]: 4%; GI50 (HOP-92 [17]): 0.396 µM; LC50 (concentration giving 50% net cell kill) (HOP-92 [17]): 15.2 µM; GI50 (NCI-H23 [18]): 0.445 µM; LC50 (NCI-H23 [18]): 39.9 µM; GI50 (NCI-H322M [19]): 3.55 µM; LC50 (concentration giving 50% net cell kill) (NCI-H322M [19]): 48.1 µM; TGI (NCI-H322M [19]): 18.4 µM; Activity [20]: Toxic; GI50 (NCI-H226 [21]): 0.918 µM; LC50 (NCI-H226 [21]): > 100 µM; TGI (NCI-H226 [21]): 13.6 µM; body weight loss at 96 h [22]: 10%; Activity [23]: Toxic; GI50 (HOP-62 [24]): 1.09 µM; LC50 (concentration giving 50% net cell kill) (HOP-62 [24]): 44.5 µM
c1ccc2cc(Cn3cc[n+](CCCCCCCCCCCCn4cc[n+](Cc5ccc6ccccc6c5)c4)c3)ccc2c1 | 4 | < 1 | < 1 | – | -68.2 | -80.3 | -58 | < 1 | -42.1 | -62.6 | -18.4 | -74.2 | 0.47 | 9.89 | 0.893 | 20.8 | 0.814 | 14.6 | 2.96 | 14.2 | GI50 (A549 [16]): 0.744 µM; GI50 (HOP-92 [17]): 0.5 µM; LC50 (concentration giving 50% net cell kill) (HOP-92 [17]): 7.29 µM; GI50 (NCI-H23 [18]): 0.722 µM; LC50 (NCI-H23 [18]): 11.2 µM; GI50 (NCI-H322M [19]): 0.859 µM; LC50 (concentration giving 50% net cell kill) (NCI-H322M [19]): 10.4 µM; TGI (NCI-H322M [19]): 3.9 µM; GI50 (NCI-H226 [21]): 0.984 µM; LC50 (NCI-H226 [21]): > 25 µM; TGI (NCI-H226 [21]): 5.52 µM; GI50 (HOP-62 [24]): 0.815 µM; LC50 (concentration giving 50% net cell kill) (HOP-62 [24]): 12.2 µM
c1ccc2cc(Cn3cc[n+](CCn4cc[n+](Cc5ccc6ccccc6c5)c4)c3)ccc2c1 | > 30 | > 30 | 14 | – | 79.2 | 88.9 | 86 | > 30 | 82.7 | 91.4 | 86.4 | 64.1 | – | – | – | – | – | – | – | – | –
